Data taken from ChEMBL document CHEMBL1140737, “Discovery of novel agonists and antagonists of the free fatty acid receptor 1 (FFAR1) using virtual screening” (J Med Chem, 2008).
Active and inactive are the calls of the source. The rule behind the calls is not given here.

Columns and labels:
[1] = molecular target: T1, Free fatty acid receptor 1 (Homo sapiens, UniProt O14842); assay: Activity at FFAR1 expressed in HEK-EM293 cells assessed as calcium influx by FLIPR assay; format: functional, cell-based, HEK293
T1 sequence (O14842 whole entry): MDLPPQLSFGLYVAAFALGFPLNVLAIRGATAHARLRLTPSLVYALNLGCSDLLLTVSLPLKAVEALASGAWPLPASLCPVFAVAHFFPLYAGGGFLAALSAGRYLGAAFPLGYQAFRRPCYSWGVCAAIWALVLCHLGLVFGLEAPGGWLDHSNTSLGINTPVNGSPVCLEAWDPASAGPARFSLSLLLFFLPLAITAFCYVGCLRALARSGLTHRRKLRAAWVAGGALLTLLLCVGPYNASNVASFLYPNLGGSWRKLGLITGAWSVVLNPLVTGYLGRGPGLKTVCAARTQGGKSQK

[2] = molecular target: Free fatty acid receptor 1 (Homo sapiens, UniProt O14842, R183A); assay: Activity at FFAR1 R183A mutant expressed in HEK-EM293 cells assessed as calcium influx by FLIPR assay; format: functional, cell-based, HEK293
Sequence of Free fatty acid receptor 1 (Homo sapiens, UniProt O14842, R183A) (O14842 whole entry R183A): as the sequence (O14842 whole entry) above, with R183A counted along it
Outline: (§1)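 Mutant or wild-type FFAR1 cDNA transiently transfected (lipofectamine LTX/PLUS) into HEK-EM 293 cells. Cells seeded at 60 000/well one day before, then loaded with Calcium4 dye in HEPES (20 mM)-buffered HBSS. Intracellular calcium flux read by FLIPR after agonist addition; EC50 from concentration-response curves.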

[3] = molecular target: Free fatty acid receptor 1 (Homo sapiens, UniProt O14842, L186F); assay: Activity at FFAR1 L186F mutant expressed in HEK-EM293 cells assessed as calcium influx by FLIPR assay; format: functional, cell-based, HEK293; outline: as §1
Sequence of Free fatty acid receptor 1 (Homo sapiens, UniProt O14842, L186F) (O14842 whole entry L186F): as the sequence (O14842 whole entry) above, with L186F counted along it

[4] = molecular target: Free fatty acid receptor 1 (Homo sapiens, UniProt O14842, N244A); assay: Activity at FFAR1 N244A mutant expressed in HEK-EM293 cells assessed as calcium influx by FLIPR assay; format: functional, cell-based, HEK293; outline: as §1
Sequence of Free fatty acid receptor 1 (Homo sapiens, UniProt O14842, N244A) (O14842 whole entry N244A): as the sequence (O14842 whole entry) above, with N244A counted along it

[5] = molecular target: Free fatty acid receptor 1 (Homo sapiens, UniProt O14842, H86F); assay: Activity at FFAR1 H86F mutant expressed in HEK-EM293 cells assessed as calcium influx by FLIPR assay; format: functional, cell-based, HEK293; outline: as §1
Sequence of Free fatty acid receptor 1 (Homo sapiens, UniProt O14842, H86F) (O14842 whole entry H86F): as the sequence (O14842 whole entry) above, with H86F counted along it

[6] = molecular target: Free fatty acid receptor 1 (Homo sapiens, UniProt O14842, H137F); assay: Activity at FFAR1 H137F mutant expressed in HEK-EM293 cells assessed as calcium influx by FLIPR assay; format: functional, cell-based, HEK293; outline: as §1
Sequence of Free fatty acid receptor 1 (Homo sapiens, UniProt O14842, H137F) (O14842 whole entry H137F): as the sequence (O14842 whole entry) above, with H137F counted along it

[7] = molecular target: T1, Free fatty acid receptor 1; assay: Activity at FFAR1 expressed in HEK-EM293 cells assessed as calcium influx relative to GW-9508 by FLIPR assay; format: functional, cell-based; parameters: concentration or dose not given beside the values; conditions: HEK293
[8] = molecular target: T1, Free fatty acid receptor 1; assay: Agonist activity at FFAR1 expressed in HEK-EM293 cells assessed as calcium influx by FLIPR assay; format: functional, cell-based, HEK293; conditions: for Activity: HEK293
[9] = molecular target: T1, Free fatty acid receptor 1; assay: Antagonist activity at FFAR1 expressed in HEK-EM293 cells assessed as inhibition calcium influx by FLIPR assay; format: functional, cell-based, HEK293
[10] = molecular target: T1, Free fatty acid receptor 1; assay: Antagonist activity at FFAR1 expressed in HEK-EM293 cells assessed as linoleic acid-stimulated calcium influx after 30 mins by FLIPR assay; format: functional, cell-based; conditions: HEK293
[11] = Antagonist activity at TRH receptor 1 expressed in HEK-EM293 cells assessed as inhibition of thyrotropin-releasing hormone-stimulated calcium influx at 30 uM by FLIPR assay; format: functional; conditions: HEK293
Outline: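 HEK-EM 293 cells stably expressing TRH-R1, grown with 200 µg/mL hygromycin and loaded with Calcium4. Pre-incubated with compound, up to 30 µM, then stimulated with TRH. Inhibition of the FLIPR calcium response measured.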

Activity [7] [%] | EC50 [8] [µM] | Activity [8] | SMILES | also measured
49 | 14.5 |  | C=CCOc1ccc(CNc2cccc(C(=O)O)c2)cc1 | 
 |  | inactive | O=C(Nc1ccc(OCc2ccccc2)cc1)c1cccc([N+](=O)[O-])c1 | 
52 | 8.2 |  | O=C(O)c1cccc(NCc2cccc(OCc3ccccc3)c2)c1 | 
56 | 16.1 |  | O=C(O)c1ccc(NC(=O)c2ccc(C(=O)c3ccccc3)cc2)cc1 | 
 |  | inactive | O=C(c1ccccc1)c1ccc(NC(=O)c2ccccc2C(=O)O)cc1 | 

Continued, compound first:

SMILES | Activity [7] [%] | EC50 [8] [µM] | Activity [8] | also measured
O=C(O)CSc1nnc(SCc2cccc3ccccc23)s1 | 100 | 3.6 |  | EC50 [1]: 1.8 µM; EC50 [2]: ≥ 100 µM; EC50 [3]: 0.97 µM; EC50 [4]: ≥ 100 µM; EC50 [5]: ≥ 100 µM; EC50 [6]: 4.3 µM
O=C(O)c1ccc(NCc2ccc3c(c2)OCO3)cc1 | 50 | 24.6 |  | 
COc1ccc(CNC(=O)/C=C\c2ccc([N+](=O)[O-])cc2)cc1 |  |  | inactive | 
O=C(O)CCCCCN1C(=O)/C(=C\c2cccc3ccccc23)SC1=S | 100 | 12.2 |  | 
O=C(O)CCN1C(=O)/C(=C\c2c[nH]c3ccccc23)SC1=S |  |  | inactive | 
COc1ccc(CSc2nnc(SCc3ccc(C(=O)O)cc3)s2)cc1 | 40 | 15.1 |  | 
O=C(Nc1ccccc1)c1cccc(Oc2ccc([N+](=O)[O-])cc2)c1 |  |  |  | IC50 [9]: 5.3 µM
O=C(O)CCCN1C(=O)/C(=C\c2ccco2)SC1=S | 44 | 16.8 |  | 
O=C(O)CCCN1C(=O)/C(=C\c2ccc(F)cc2)SC1=S | 26 | 22.6 |  | 
O=C(O)CCN1C(=O)/C(=C\c2cccc3ccccc23)SC1=S |  |  | inactive | 
O=C(O)CCCN1C(=O)/C(=C\c2cccs2)SC1=S | 43 | 19 |  | 
O=C(O)CCN1C(=O)/C(=C\c2ccncc2)SC1=S |  |  | inactive | 
O=C(O)CCCCCN1C(=O)/C(=C\c2cccs2)SC1=S | 59 | 7.6 |  | EC50 [1]: 6.6 µM; EC50 [2]: > 30 µM; EC50 [3]: 3.2 µM; EC50 [4]: > 30 µM; EC50 [5]: > 10 µM; EC50 [6]: 7.8 µM
O=C(O)CCCN1C(=O)/C(=C\c2ccc3c(c2)OCO3)SC1=S |  |  | Active | 
O=C(NCc1cccc(Oc2ccccc2)c1)c1ccc([N+](=O)[O-])cc1 |  |  |  | Activity [10]: Active; inhibition at 30 µM [11]: 30%; IC50 [9]: 2.8 µM
COC(=O)CSc1nnc(SCc2ccccc2)s1 | 41 | 16.7 |  | 
COc1ccc(CNC(=O)[C@H](C)c2ccc([N+](=O)[O-])cc2)cc1 |  |  | inactive | 
